The subject of series [1] is Human immunodeficiency virus 1. Kind of series: Antiviral activity against 0.1 MOI HIV1 3B infected in human TZM-b1 cells assessed as inhibition of viral replication after 24 hrs by luciferase assay. The format is functional, organism-based. An outline of the steps: (§1)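 TZM-bl cells in phenol red-free RPMI 1640 were infected with HIV-1 IIIB (MOI 0.1) at the time of adding drug at various concentrations, and drug and virus stayed together for 24 h. Lysate luciferase was measured with uninfected background subtracted, in quintuple wells. Inhibition was the mean signal relative to drug-free infected cells.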

In series [2] the test system is CCRF-CEM. Nature of the series: Drug metabolism in human CEM cells assessed as radioactive stavudine diphosphate accumulation at 2 uM assessed per 10^6 cells. Format: ADME, cell-based. The following applies: TDE = time-dependent effect. An outline of the steps:
(§2)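 CEM cells (2 x 10^7/ml) in RPMI 1640 with 10% dialyzed FBS were incubated at 37°C with 2 µM [3H]analog (75 mCi/mmol) and harvested at 2, 4, 8, 12, 16 and 24 h. Cells were washed in ice-cold PBS with 20 µM dipyridamole and extracted with 15% TCA. Neutralized extracts were separated on a Partisil SAX column with an H2O to 300 mM potassium phosphate gradient and radiometric detection, reported as pmol/10^6 cells, mean ± SD of three experiments.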

Series [3] has as its system RKO. Kind of series: Drug metabolism in doxycyclin-induced Tet-On gene expressing human RKO cells producing thymidylate kinase assessed as increase in radioactive 2', 3'-didehydro-3'-deoxy-4'-ethynylthymidine triphosphate accumulation at 2 uM after 16 hrs assessed per 10^6 cells by HPLC analysis relative to control. The format is ADME, cell-based. An outline of the steps:
(§3)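 TMPK Tet-On RKO cells were seeded at 5 x 10^5 per dish with doxycycline at 0, 50 or 3,000 ng/ml for 48 or 72 h, then pulsed for 16 h with 2 µM [5'-3H]4'-Ed4T (478 mCi/mmol). After a cold PBS wash containing 20 µM dipyridamole, cells were extracted with 15% TCA and neutralized with trioctylamine/trichlorotrifluoroethane. Metabolites were quantified by radio-HPLC as pmol/10^6 cells, n=3.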

The test system of series [4] is Human immunodeficiency virus 1. Kind of series: Antiviral activity against 0.1 MOI HIV1 3B in 24 hrs pretreated human TZM-b1 cells infected 0 hr post drug removal assessed as inhibition of viral replication at 5 uM measured 24 hrs postinfection by luciferase assay. The conditions noted are these: Human immunodeficiency virus 1, 3B. Format: functional. An outline of the steps: (§4)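 TZM-bl cells were plated in phenol red-free RPMI 1640, allowed to adhere 15–18 h at 37°C, then exposed to a range of drug concentrations for 24 h. Medium was changed to remove extracellular drug, and cells were infected with HIV-1 IIIB (MOI 0.1) at 0, 24 or 48 h after removal. Luciferase was read 24 h post-infection with uninfected-cell background subtracted, in quintuple wells, and expressed relative to no-drug wells.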

For series [5], the system named is CCRF-CEM. Nature of the series: Drug metabolism in human CEM cells assessed as radioactive 2', 3'-didehydro-3'-deoxy-4'-ethynylthymidine triphosphate accumulation after 12 hrs assessed per 10^6 cells. Format: ADME, cell-based. An outline of the steps: as §2
In series [6] the test system is CCRF-CEM. Kind of series: Drug metabolism in human CEM cells assessed as radioactive zidovudine monophosphate accumulation at 2 uM assessed per 10^6 cells. The format is ADME, cell-based. The conditions noted are these: TDE = time-dependent effect. An outline of the steps: as §2
Series [7] concerns Human immunodeficiency virus 1. Kind of series: Antiviral activity against 0.1 MOI HIV1 3B in 24 hrs pretreated human TZM-b1 cells infected 0 hr post drug removal assessed as inhibition of viral replication at 2 uM measured 24 hrs postinfection by luciferase assay. The following applies: Human immunodeficiency virus 1, 3B. The format is functional. An outline of the steps:
as §4

Series [8] concerns Human immunodeficiency virus 1. Nature of the series: Antiviral activity against 0.1 MOI HIV1 3B in 24 hrs pretreated human TZM-b1 cells infected 0 hr post drug removal assessed as inhibition of viral replication at 4 uM measured 24 hrs postinfection by luciferase assay. The format is functional. The following applies: Human immunodeficiency virus 1, 3B. An outline of the steps: as §4

Series [9] concerns Human immunodeficiency virus 1. Kind of series: Antiviral activity against 0.1 MOI HIV1 3B infected in human TZM-b1 cells assessed as inhibition of viral replication at 6 uM after 24 hrs by luciferase assay. Format: functional. The following applies: Human immunodeficiency virus 1, 3B, TZM-b1, 24 h. An outline of the steps:
as §1

The test system of series [10] is Human immunodeficiency virus 1. Nature of the series: Antiviral activity against 0.1 MOI HIV1 3B in 24 hrs pretreated human TZM-b1 cells infected 0 hr post drug removal assessed as inhibition of viral replication at 1 uM measured 24 hrs postinfection by luciferase assay. The format is functional. The following applies: Human immunodeficiency virus 1, 3B. An outline of the steps: as §4

Series [11] deals with CCRF-CEM. Kind of series: Drug metabolism in human CEM cells assessed as radioactive 2', 3'-didehydro-3'-deoxy-4'-ethynylthymidine monophosphate accumulation at 2 uM assessed per 10^6 cells. Format: ADME, cell-based. The conditions noted are these: TDE = time-dependent effect. An outline of the steps:
as §2

Series [12] concerns CCRF-CEM. Nature of the series: Drug metabolism in human CEM cells assessed as radioactive stavudine triphosphate accumulation at 2 uM assessed per 10^6 cells. Format: ADME, cell-based. The conditions noted are these: TDE = time-dependent effect. An outline of the steps:
as §2

The subject of series [13] is RKO. Kind of series: Drug metabolism in doxycyclin-induced Tet-On gene expressing human RKO cells producing 3-phosphoglycerate kinase assessed as increase in radioactive 2', 3'-didehydro-3'-deoxy-4'-ethynylthymidine triphosphate accumulation at 2 uM after 16 hrs assessed per 10^6 cells by HPLC analysis relative to control. The format is ADME, cell-based. An outline of the steps:
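Tet-On PGK RKO cells (5 x 10^5 per dish) were induced with doxycycline at 0, 50 or 100 ng/ml for 48 or 72 h, then given 2 µM [5'-3H]4'-Ed4T (478 mCi/mmol) for 16 h. Cells were washed in cold PBS with 20 µM dipyridamole and extracted with 15% TCA. Neutralized extracts went through SAX-HPLC with radiometric detection, expressed as pmol/10^6 cells, mean of three experiments.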

Series [14] has as its system Human immunodeficiency virus 1. Kind of series: Antiviral activity against 0.1 MOI HIV1 3B in 24 hrs pretreated human TZM-b1 cells infected 24 hrs post drug removal assessed as inhibition of viral replication at 1 uM measured 24 hrs postinfection by luciferase assay. The format is functional. The conditions noted are these: Human immunodeficiency virus 1, 3B. An outline of the steps: as §4

The subject of series [15] is Human immunodeficiency virus 1. Nature of the series: Antiviral activity against 0.1 MOI HIV1 3B infected in human TZM-b1 cells assessed as inhibition of viral replication at 2 uM after 24 hrs by luciferase assay. The following applies: Human immunodeficiency virus 1, 3B, TZM-b1, 24 h. Format: functional. An outline of the steps:
as §1

In series [16] the test system is CCRF-CEM. Kind of series: Drug metabolism in human CEM cells assessed as radioactive stavudine monophosphate accumulation at 2 uM assessed per 10^6 cells. The conditions noted are these: TDE = time-dependent effect. The format is ADME, cell-based. An outline of the steps: as §2
For series [17], the system named is Human immunodeficiency virus 1. Kind of series: Antiviral activity against 0.1 MOI HIV1 3B in 24 hrs pretreated human TZM-b1 cells infected 0 hr post drug removal assessed as inhibition of viral replication at 6 uM measured 24 hrs postinfection by luciferase assay. The format is functional. The following applies: Human immunodeficiency virus 1, 3B. An outline of the steps:
as §4

The test system of series [18] is Human immunodeficiency virus 1. Kind of series: Antiviral activity against 0.1 MOI HIV1 3B in 24 hrs pretreated human TZM-b1 cells infected 0 hr post drug removal assessed as inhibition of viral replication at 3 uM measured 24 hrs postinfection by luciferase assay. The format is functional. The following applies: Human immunodeficiency virus 1, 3B. An outline of the steps: as §4

Series [19] deals with CCRF-CEM. Nature of the series: Drug metabolism in human CEM cells assessed as radioactive 2', 3'-didehydro-3'-deoxy-4'-ethynylthymidine triphosphate accumulation at 2 uM assessed per 10^6 cells. Format: ADME, cell-based. The conditions noted are these: TDE = time-dependent effect. An outline of the steps: as §2
Series [20] has as its system CCRF-CEM. Nature of the series: Drug metabolism in human CEM cells assessed as radioactive 2', 3'-didehydro-3'-deoxy-4'-ethynylthymidine diphosphate accumulation after 12 hrs assessed per 10^6 cells. Format: ADME, cell-based. An outline of the steps: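 For the dose series, CEM cells took up [3H]4'-Ed4T at 0.2/0.25, 0.5, 1 and 2 µM (150 mCi/mmol) for 12 h. TCA extracts were neutralized and the mono-, di- and triphosphates resolved by SAX-HPLC with radioactivity detection. Values are pmol/10^6 cells, mean ± SD, three independent experiments.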

For series [21], the system named is CCRF-CEM. Kind of series: Drug metabolism in human CEM cells assessed as radioactive 2', 3'-didehydro-3'-deoxy-4'-ethynylthymidine monophosphate accumulation after 12 hrs assessed per 10^6 cells. Format: ADME, cell-based. An outline of the steps: as §2
Series [22] relates to RKO. Kind of series: Drug metabolism in doxycyclin-induced Tet-On gene expressing human RKO cells producing thymidylate kinase assessed as increase in radioactive 2', 3'-didehydro-3'-deoxy-4'-ethynylthymidine diphosphate accumulation at 2 uM after 16 hrs assessed per 10^6 cells by HPLC analysis relative to control. Format: ADME, cell-based. An outline of the steps: as §3

The source of these data is ChEMBL document CHEMBL1137646, “Intracellular metabolism and persistence of the anti-human immunodeficiency virus activity of 2',3'-didehydro-3'-deoxy-4'-ethynylthymidine, a novel thymidine analog” (Antimicrob Agents Chemother, 2007).

The inhibition is the change of the read-out against control, counted positive when it falls. On to `C#C[C@@]1(CO)C=C[C@H](n2cc(C)c(=O)[nH]c2=O)O1` [CENSAVUDINE], for which, in series [1], the inhibition result is “Dose-dependent effect”. Moreover, the Activity result in the series with CCRF-CEM [2] is listed as “tde”; with CCRF-CEM [5], “Dose-dependent effect”; in the series on CCRF-CEM [6], “tde”; in the series on CCRF-CEM [11], “tde”; with CCRF-CEM [12], “tde”; in the series on CCRF-CEM [16], “tde”. Further, the Activity result in the series on CCRF-CEM [19] was “tde”; with CCRF-CEM [20], “Dose-dependent effect”; with CCRF-CEM [21] it was “Dose-dependent effect”. In addition, the “fold change (FC)” value in the series on RKO [3] worked out at 3; with RKO [13], 2.3; in the series with RKO [22] it was 3. For the same molecule, in series [4], the inhibition at 5 µM was determined as 50%. For the same molecule, the inhibition at 2 µM in [7] and in [15] was 50% in each case. For the same molecule, the inhibition at 4 µM in series [8] was 50%. Further, the inhibition at 6 µM in [9] and in [17] was 50% each time. The inhibition at 1 µM in series [10] was 50%; in series [14], more than 50%. The inhibition at 3 µM in [18] is 50%.
